Laboratory results published in ChEMBL document CHEMBL5500326, “Does size matter? - Comparing pyranoses with septanoses as ligands of the bacterial lectin FimH” (Eur J Med Chem, 2024).

Experiments:
[1] = (§1) Displacement of fluorescent tracer 3'-chloro-N-(2-(3-(3',6'-dihydroxy-3-oxo-3H-spiro[isobenzofuran-1,9'-xanthen]-5-yl)thioureido)ethyl)-4'-(alpha-D-mannopyranosyloxy)biphenyl-4-carboxamide from Escherichia coli F18 FimH lectin domain expressed in Escherichia coli HM125 assessed as dissociation constant incubated for 24 hrs by competitive binding based fluorescence polarization assay
Procedure, shortened: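 Competitive FP: 50 nM FimH lectin domain and 50 nM mannoside-fluorescein tracer; ligand serially diluted from 500 μM final in 20 mM HEPES pH 7.4, 150 mM NaCl, 50 μg/mL BSA, 5% DMSO (10% for poorly soluble ligands). Read after 24 h equilibration, Ex 485/Em 535 nm. KD from analytical competitive binding model fit.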

[2] = molecular target: Type 1 fimbrin D-mannose specific adhesin (Escherichia coli K-12, UniProt P08191); assay: as §1, with “F18 full-length” for “F18”, “FimH” for “FimH lectin domain”
Chain of Type 1 fimbrin D-mannose specific adhesin (P08191 whole entry, the tested form may be a part): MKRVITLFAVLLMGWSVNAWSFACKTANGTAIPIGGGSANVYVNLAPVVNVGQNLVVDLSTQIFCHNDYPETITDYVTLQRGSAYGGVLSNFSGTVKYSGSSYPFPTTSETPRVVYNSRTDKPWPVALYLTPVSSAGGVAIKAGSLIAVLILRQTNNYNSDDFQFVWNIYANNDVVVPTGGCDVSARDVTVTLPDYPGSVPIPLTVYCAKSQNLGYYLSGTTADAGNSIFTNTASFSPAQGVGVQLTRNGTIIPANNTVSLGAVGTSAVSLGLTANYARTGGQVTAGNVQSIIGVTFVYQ
Procedure, shortened: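 Competitive FP with full-length FimH at 300 nM and tracer at 500 nM; ligand serially diluted from 5 mM final, or 50 μM for some mannosides, in 20 mM HEPES pH 7.4, 150 mM NaCl, 50 μg/mL BSA, 5% DMSO (10% for poorly soluble ligands, top 500 μM). Read after 24 h, Ex 485/Em 535 nm. KD from competitive binding model fit.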

[3] = tested on: Escherichia coli; assay: Ratio of kd for displacement of fluorescent tracer 3'-chloro-N-(2-(3-(3',6'-dihydroxy-3-oxo-3H-spiro[isobenzofuran-1,9'-xanthen]-5-yl)thioureido)ethyl)-4'-(alpha-D-mannopyranosyloxy)biphenyl-4-carboxamide from Escherichia coli F18 full-length FimH expressed in Escherichia coli HM125 to kd for displacement of fluorescent tracer 3'-chloro-N-(2-(3-(3',6'-dihydroxy-3-oxo-3H-spiro[isobenzofuran-1,9'-xanthen]-5-yl)thioureido)ethyl)-4'-(alpha-D-mannopyranosyloxy)biphenyl-4-carboxamide from Escherichia coli F18 FimH lectin domain expressed in Escherichia coli HM125
Procedure, shortened: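 Ratio of FP-derived KD for full-length FimH (300 nM protein, 500 nM tracer, ligand from 5 mM) over KD for lectin domain (50 nM each, ligand from 500 μM). Both in HEPES/NaCl/BSA buffer pH 7.4 with DMSO, 24 h equilibration, Ex 485/Em 535 nm, competitive binding model fit.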

[4] = Binding affinity to Escherichia coli F18 FimH lectin domain expressed in Escherichia coli HM125 assessed as dissociation constant by isothermal titration calorimetry
Procedure, shortened: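 ITC at 25 °C; protein dialyzed against 20 mM HEPES, 150 mM NaCl, pH 7.4, ligand dissolved in dialysate, 5% or 10% DMSO. Baselines corrected and peaks integrated, then global nonlinear regression fitting with confidence intervals.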

Kd [2] | SMILES | Kd ([1]; read-out: Kd) | Kd ([2]; read-out: Kd) | Ratio [3] | Kd [4] | Kd [1]
– | NC(=O)c1ccc(-c2ccc(CO[C@H]3CO[C@H](CO)[C@@H](O)[C@H](O)[C@@H]3O)c(Cl)c2)cc1 | 1580 nM | 59400 nM | 37.6 | – | –
– | N#Cc1ccc(-c2ccc(CO[C@H]3CO[C@H](CO)[C@@H](O)[C@H](O)[C@@H]3O)cc2)cc1 | 1440 nM | 63100 nM | 43.8 | – | –
– | CCCCCCCO[C@H]1CO[C@H](CO)[C@@H](O)[C@H](O)[C@@H]1O | 1940 nM | 31800 nM | 16.4 | – | –
– | N#Cc1ccc(-c2ccc(O[C@H]3CO[C@H](CO)[C@@H](O)[C@H](O)[C@@H]3O)c(Cl)c2)cc1 | 100 nM | 6990 nM | – | – | –
– | N#Cc1cccc(-c2ccc(CO[C@H]3CO[C@H](CO)[C@@H](O)[C@H](O)[C@@H]3O)c(Cl)c2)c1 | 1440 nM | 35500 nM | 24.7 | – | –
– | CCCCCCCO[C@H]1O[C@H](CO)[C@@H](O)[C@H](O)[C@@H]1O | 28.3 nM | 3600 nM | – | – | –
– | OC[C@H]1O[C@H](Oc2ccc(-c3ccccc3)cc2)[C@@H](O)[C@@H](O)[C@@H]1O | 15.1 nM | – | – | – | –
– | NC(=O)c1ccc(-c2ccc(O[C@H]3CO[C@H](CO)[C@@H](O)[C@H](O)[C@@H]3O)c(Cl)c2)cc1 | 120 nM | 7340 nM | – | – | –
– | OC[C@H]1O[C@H](Oc2ccc(-c3ccccc3)cc2Cl)[C@@H](O)[C@@H](O)[C@@H]1O | 2.8 nM | 458 nM | – | – | –
– | N#Cc1ccc(-c2ccc(CO[C@H]3CO[C@H](CO)[C@@H](O)[C@H](O)[C@@H]3O)c(Cl)c2)cc1 | 1300 nM | 37800 nM | 29.1 | – | –
– | NC(=O)c1ccc(-c2ccc(O[C@H]3O[C@H](CO)[C@@H](O)[C@H](O)[C@@H]3O)c(Cl)c2)cc1 | 0.3 nM | 86 nM | – | – | –
– | N#Cc1ccc(-c2ccc(O[C@H]3CO[C@H](CO)[C@@H](O)[C@H](O)[C@@H]3O)cc2)cc1 | 260 nM | 42300 nM | – | 838 nM | –
– | OC[C@H]1OC[C@H](OCc2ccc(-c3ccccc3)cc2)[C@@H](O)[C@@H](O)[C@@H]1O | 5670 nM | 110000 nM | 19.3 | – | –
Not Active | CCCCCCCO[C@@H]1C[C@@H](O)[C@@H](O)[C@H](O)[C@@H](CO)O1 | – | – | – | – | Not Active
– | NC(=O)c1ccc(-c2ccc(CO[C@H]3CO[C@H](CO)[C@@H](O)[C@H](O)[C@@H]3O)cc2)cc1 | 2720 nM | 116000 nM | 42.7 | – | –
– | OC[C@H]1OC[C@H](Oc2ccc(-c3ccccc3)cc2Cl)[C@@H](O)[C@@H](O)[C@@H]1O | 60 nM | 6110 nM | – | – | –
– | N#Cc1ccc(-c2ccc(O[C@H]3O[C@H](CO)[C@@H](O)[C@H](O)[C@@H]3O)c(Cl)c2)cc1 | 0.5 nM | 84 nM | – | – | –
– | OC[C@H]1OC[C@H](OCCCc2ccccc2)[C@@H](O)[C@@H](O)[C@@H]1O | 7050 nM | 125000 nM | 17.8 | – | –
– | NC(=O)c1ccc(-c2ccc(O[C@H]3O[C@H](CO)[C@@H](O)[C@H](O)[C@@H]3O)cc2)cc1 | – | 240 nM | – | – | –
– | OC[C@H]1OC[C@H](OCc2ccccc2)[C@@H](O)[C@@H](O)[C@@H]1O | 80100 nM | 417000 nM | 5.2 | – | –
– | N#Cc1ccc(-c2ccc(O[C@H]3O[C@H](CO)[C@@H](O)[C@H](O)[C@@H]3O)cc2)cc1 | – | 208 nM | – | – | –
